Rows were chosen to be rich in hits. Some 2.5% of all compounds tested hit in one or more screens of this group.
MEKK2 WT-MEK5 = modulators of MEK5 binding to wildtype MEKK2, primary screen, biochemical, multiplex bead flow cytometry, Alexa488-MEK5 | Mitogen-activated protein kinase kinase kinase 2 (Homo sapiens), Q9Y2U5 | Alexa488-MEK5 binding to MEKK2 WT; actives lie on both sides | binding response (% of control), % at 10 µM | 290,000 tested, 1.1% active | AID 1531, 2009; in the data active = binding response below about 67% or above about 130%
Efflux pump inh = inhibitors of Candida efflux pumps in yeast, primary screen, S. cerevisiae, Nile Red, multiplex. S. cerevisiae Candida pump triplex. inhibition, % at 10 µM. 330,000 tested, 0.44% active. AID 485275, 2010;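 active = plate passing quality check with inhibition over a set limit, or well fluorescence over plate mean plus 4 SD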;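 note: Nile Red retained in pooled yeast measured as flow cytometry median fluorescence; higher means more Nile Red kept so more efflux inhibition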
MEKK3 PB1 HTS = modulators of MEKK3-MEK5 PB1 binding, primary screen, biochemical, wildtype MEKK3, multiplex bead flow cytometry, Alexa488-MEK5. Mitogen-activated protein kinase kinase kinase 3 (Homo sapiens), Q99759. bead-based flow cytometry, Alexa488-MEK5 binding to MEKK3; actives lie on both sides; 0 = blocked by unlabeled MEK5, 100 = vehicle. binding response (% of control), % at 10 µM. 290,000 tested, 1.4% active;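 active = binding response more than 3 SD above or below the average of its plate-row segment, actives on both sides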;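 note: Alexa488 bead fluorescence after subtracting the streptavidin-only scavenger bead signal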
Target sequence (Q99759 whole entry, looked up): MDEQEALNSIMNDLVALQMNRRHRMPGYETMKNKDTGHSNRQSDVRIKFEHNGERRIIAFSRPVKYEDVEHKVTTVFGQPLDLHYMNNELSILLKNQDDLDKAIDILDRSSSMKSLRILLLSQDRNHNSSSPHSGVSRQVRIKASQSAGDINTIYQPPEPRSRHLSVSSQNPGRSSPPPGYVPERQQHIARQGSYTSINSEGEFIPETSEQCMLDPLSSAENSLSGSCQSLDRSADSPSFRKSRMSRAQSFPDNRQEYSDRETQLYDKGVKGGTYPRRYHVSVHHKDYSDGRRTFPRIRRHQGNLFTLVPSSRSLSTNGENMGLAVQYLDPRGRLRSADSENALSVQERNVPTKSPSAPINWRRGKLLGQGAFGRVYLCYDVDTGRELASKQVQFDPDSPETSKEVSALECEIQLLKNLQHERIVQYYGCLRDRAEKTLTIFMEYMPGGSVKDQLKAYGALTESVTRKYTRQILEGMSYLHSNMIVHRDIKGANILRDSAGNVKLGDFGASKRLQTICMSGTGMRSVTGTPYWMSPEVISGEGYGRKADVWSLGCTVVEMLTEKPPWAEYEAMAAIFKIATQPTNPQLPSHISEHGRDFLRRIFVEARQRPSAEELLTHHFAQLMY
ABCG2 block = ABCG2 efflux pump inhibitors, primary screen, multiplex with ABCB1, IgMXP3 cells, flow cytometry. Broad substrate specificity ATP-binding cassette transporter ABCG2 (Homo sapiens), Q9UNQ0. AID 1325, 2008. JC-1 efflux. 190,000 tested, 0.1% active. inhibition, % at 6.6 µM;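 active = inhibition above 80%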
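Incubation: cells with compound and JC-1, 10 min at 25 °C, rotating, no wash / Test system: IgMXP3 (ABCG2) plus far-red-tagged CCRF-Adr (ABCB1) cells / Compound dosing: one concentration, 6.6 µM final / Also added: JC-1 fluorescent substrate / Evaluation: efflux inhibition in percent versus controls / Detection: flow cytometry, 530 nm JC-1 signal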
ABCB1 inh = ABCB1 efflux pump inhibitors, primary screen, cell-based, multiplex, flow cytometry, ABCG2 counter-screen; ATP-dependent translocase ABCB1 (Homo sapiens), P08183; 190,000 tested, 0.067% active; CCRF-Adr cells, JC-1 efflux; AID 1326, 2008; inhibition, % at 6.6 µM; in the data active = inhibition above about 40%;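 note: higher value means more JC-1 retained so stronger ABCB1 efflux block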
MEKK2 mut-MEK5 = MEK5 binding signal on mutant MEKK2 PB1, primary screen, biochemical, multiplex bead flow cytometry, Alexa488-MEK5; Alexa488-MEK5 binding to MEKK2 mutant; AID 1530, 2009; 290,000 tested, 0.35% active; percent response, % at 10 µM; in the data active = percent response above about 24%, passing the limit was not always enough
MEKK2wt confirm = modulators of MEK5 binding to wildtype MEKK2, confirmation, biochemical, single concentration, multiplex bead flow cytometry; Alexa488-MEK5 binding to MEKK2 WT; actives lie on both sides; 5,900 tested, 2.4% active; shares compounds with MEKK3 PB1 HTS; AID 1892, 2009; binding response (% of control), % at 10 µM; in the data active = binding response below about 16% or above about 210%; inactive = in between
MEKK2mut-MEK5 = mutant MEKK2 PB1-MEK5 binding signal retest – biochemical, single concentration, multiplex bead flow cytometry, confirmation; shares compounds with MEKK3 PB1 HTS; Alexa488-MEK5 binding to MEKK2 mutant; percent response, % at 10 µM; 5,900 tested, 2% active; AID 1893, 2009; in the data active = percent response mostly above about 71%, no sharp cut-off; inactive = mostly below about 38%;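 note: higher means compound restores mutant binding toward wildtype level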
MEKK3 confirm = MEKK3 wild-type PB1 binding to MEK5, inhibitors, confirmation, biochemical, bead multiplex flow cytometry, single concentration, wildtype; shares compounds with MEKK3 PB1 HTS; Alexa488-MEK5 binding to MEKK3; stronger effect = lower value; binding response (% of control), % at 10 µM; 5,900 tested, 1.8% active; AID 1894, 2009;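 active = binding response below 72% of control, or above a set upper limit, though filed actives all read lower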
Numbers stand for hits; - = inactive; . = no result shown; [ ] = remark or other dose.

SMILES | MEKK2 WT-MEK5 | Efflux pump inh | MEKK3 PB1 HTS | ABCG2 block | ABCB1 inh | MEKK2 mut-MEK5 | MEKK2wt confirm | MEKK2mut-MEK5 | MEKK3 confirm
Cc1ccc(/C=C2/NC(=O)N(Cc3ccccc3)C2=O)o1 | 2.0[inhibitor] | - | - | - | - | - | - | - | -
COC(=O)C1=C(NC(=O)c2cccs2)CCS1 | - | . | - | - | - | - | . | . | .
O=C(NCc1csc2ccccc12)Nc1cc(Cl)cc(Cl)c1 | 138 | - | - | . | . | - | - | - | -
CN(CC(=O)Nc1ccccc1Cl)C(=O)c1ccc(COc2ccccc2)cc1 | . | - | . | . | . | . | . | . | .
COC(=O)CCCC1=CC2=C(c3ccccc3)C(=O)C(C)(OC(=O)C3CCCC3)C(=O)C2=CN1c1ccccc1 (stereo not drawn) | 154 | - | 128 | . | . | - | - | - | -
CNC(=O)CSc1nnc(-c2ccco2)n1-c1cc(C)ccc1C | - | - | - | . | . | 32.0 | - | - | -
CCOc1ncccc1C(=O)OCC(=O)c1c(N)n(C)c(=O)n(C)c1=O | - | - | - | - | - | - | . | . | .
CC(C)CCNC(=O)NC(=O)CSc1nnc2ccccn12 | - | - | - | - | - | - | . | . | .
CCCCn1c(N)c(S(=O)(=O)c2ccc(C)cc2)c2nc3ccccc3nc21 | - | - | - | - | - | - | . | . | .
Cc1ccc2c(c1)C(c1ccccc1)N(C(=O)c1ccc3c(c1)OCO3)CC(=O)N2 (stereo not drawn) | - | - | - | . | . | - | . | . | .
Cc1cccn2c(=O)c3cc(C(=O)N4CCCCC4)sc3nc12 | - | - | - | . | . | - | . | . | .
COc1ccc(N2CCN(C(=O)c3cc4c(s3)-c3ccccc3S(=O)(=O)C4)CC2)cc1 | -10[inhibitor] | - | - | . | . | - | - | - | -
Cc1cccc(OCC(=O)N/N=C/c2ccc(N(C)C)cc2)c1 | - | - | - | - | - | - | . | . | .
CC1=C(C)CC(C(=O)Nc2nc(-c3ccc(C)cc3C)c(C)s2)C(C(=O)O)C1 (stereo not drawn) | - | - | 133 | - | - | - | - | - | -
FC(F)(F)c1cnc(COc2ccc(Cl)cc2Cl)c(Cl)c1 | - | - | - | . | . | - | . | . | .
CCCn1c(-c2cccc([N+](=O)[O-])c2)nc2c1c(=O)[nH]c(=O)n2Cc1ccccc1 | - | - | 70[inhibitor] | - | - | - | - | - | -
CC(C)/C(=N\NS(=O)(=O)c1ccc(Br)cc1)c1cccs1 | - | - | - | - | - | - | . | . | .
CCC(C)N=C1SCC(C)(/C=N/O)S1 (stereo not drawn) | 135 | - | 128 | - | - | - | - | - | -
CN(C(=O)COC(=O)C(Cc1ccccc1)NC(=O)c1ccccc1)c1ccccc1 (stereo not drawn) | - | - | 134.0 | - | - | - | - | - | -
CCC(=O)Nc1ccc(C(=O)CSc2nc3ccccc3[nH]2)cc1 | - | - | - | - | - | - | . | . | .
O=C(O)c1cccc(N/N=C/c2ccc(F)c(F)c2)c1 | - | - | - | - | - | - | . | . | .

Assay outcomes as filed in PubChem.
